Measured values taken from ChEMBL document CHEMBL1134354, “Anti-AIDS agents. 42. Synthesis and anti-HIV activity of disubstituted (3'R,4'R)-3',4'-di-O-(S)-camphanoyl-(+)-cis-khellactone analogues” (J Med Chem, 2001).
Active and inactive are the calls of the source. No cut-off for these calls is given here.

Experiments:
H9 [1] = assay: Inhibitory activity against HIV-1 replication in H9 lymphocytes; assay type: functional, cell-based; conditions: Homo sapiens
Summary of the method: (§1)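 They were infected with HIV-1 at a moi of 0.1–0.01 for 4 h, washed three times, and then cultured for 4 days with graded drug concentrations; AZT was run as a control. Day-4 cell-free supernatant p24 was measured by ELISA. Toxicity was measured by Coulter counts of mock-infected cells.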

[2] = Therapeutic index is the ratio of IC50 to EC50 in H9 lymphocytes; assay type: cell-based; conditions: human, read-out: TI; summary of the method: as §1
H9 [3] = assay: Toxicity was determined in H9 lymphocytes; assay type: functional, cell-based; conditions: Homo sapiens; summary of the method: as §1
H9 [4] = assay: Inhibitory activity against HIV-1 replication in H9 lymphocytes; NS= no suppression; assay type: functional, cell-based; conditions: Homo sapiens; summary of the method: as §1

Row | SMILES | EC50 (H9 [1]) | selectivity ratio [2] | IC50 (H9 [3]) | NS (H9 [4])
1 | Cc1c(-c2ccccc2)c(=O)oc2c3c(ccc12)OC(C)(C)[C@H](OC(=O)C12CCC(C)(C(=O)O1)C2(C)C)[C@@H]3OC(=O)C12CCC(C)(C(=O)O1)C2(C)C (stereo partly drawn) | 43700 nM | > 3.2 | > 140000 nM | –
2 | Cc1c(Cl)c(=O)oc2c3c(ccc12)OC(C)(C)[C@H](OC(=O)C12CCC(C)(C(=O)O1)C2(C)C)[C@@H]3OC(=O)C12CCC(C)(C(=O)O1)C2(C)C (stereo partly drawn) | 2.01 nM | 51700 | 104000 nM | –
3 | Cc1cc2c(C)cc3c(c2oc1=O)[C@@H](OC(=O)C12CCC(C)(C(=O)O1)C2(C)C)[C@@H](OC(=O)C12CCC(C)(C(=O)O1)C2(C)C)C(C)(C)O3 (stereo partly drawn) | 9.1 nM | > 16900 | > 154000 nM | –
4 | Cc1cc2c(c3oc(=O)cc(C)c13)[C@@H](OC(=O)C13CCC(C)(C(=O)O1)C3(C)C)[C@@H](OC(=O)C13CCC(C)(C(=O)O1)C3(C)C)C(C)(C)O2 (stereo partly drawn) | 4.19 nM | > 36800 | > 154000 nM | –
5 | CC1(C)Oc2ccc3c4c(c(=O)oc3c2[C@@H](OC(=O)C23CCC(C)(C(=O)O2)C3(C)C)[C@H]1OC(=O)C12CCC(C)(C(=O)O1)C2(C)C)CCCC4 (stereo partly drawn) | 2.12 nM | > 69800 | > 148000 nM | –
6 | COc1cc2c(c3oc(=O)cc(C)c13)[C@@H](OC(=O)C13CCC(C)(C(=O)O1)C3(C)C)[C@@H](OC(=O)C13CCC(C)(C(=O)O1)C3(C)C)C(C)(C)O2 (stereo partly drawn) | 0.00721 nM | > 2.08e+07 | > 150000 nM | –
7 | Cc1cc(=O)oc2c3c(cc(OCc4ccccc4)c12)OC(C)(C)[C@H](OC(=O)C12CCC(C)(C(=O)O1)C2(C)C)[C@@H]3OC(=O)C12CCC(C)(C(=O)O1)C2(C)C (stereo partly drawn) | 1540 nM | 87.7 | 135000 nM | –
8 | CC1(C)Oc2ccc3ccc(=O)oc3c2[C@@H](OC(=O)C23CCC(C)(C(=O)O2)C3(C)C)[C@H]1OC(=O)C12CCC(C)(C(=O)O1)C2(C)C (stereo partly drawn) | 0.256 nM | 137000 | – | –
9 | Cc1c(C)c2ccc3c(c2oc1=O)[C@@H](OC(=O)C12CCC(C)(C(=O)O1)C2(C)C)[C@@H](OC(=O)C12CCC(C)(C(=O)O1)C2(C)C)C(C)(C)O3 (stereo partly drawn) | 1.92 nM | > 80200 | > 154000 nM | –
10 | Cc1cc2c(c3oc(=O)cc(C(C)C)c13)[C@@H](OC(=O)C13CCC(C)(C(=O)O1)C3(C)C)[C@@H](OC(=O)C13CCC(C)(C(=O)O1)C3(C)C)C(C)(C)O2 (stereo partly drawn) | – | – | > 147000 nM | inactive
